Test results: ChEMBL document CHEMBL3425458, “Design, synthesis and antitumor activity of triterpenoid pyrazine derivatives from 23-hydroxybetulinic acid” (Eur J Med Chem, 2015)

Columns and labels:
[1] = Antiproliferative activity against human Bel7402 cells assessed as growth inhibition after 72 hrs by MTT assay; format: functional, cell-based; conditions: Bel-7402, 72 h
Procedure, shortened: (§1)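 IC50 is the concentration inhibiting 50% cell growth. Values are mean ± S.D. from three different experiments, each performed in triplicate.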

[2] = Antiproliferative activity against human HL60 cells assessed as growth inhibition after 72 hrs by MTT assay; format: functional, cell-based; conditions: HL-60, 72 h
Procedure, shortened: (§2)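 Values are mean ± S.D. from three different experiments, each performed in triplicate.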

B16 [3] = test: Antiproliferative activity against mouse B16 cells assessed as growth inhibition after 72 hrs by MTT assay; format: functional, cell-based; conditions: B16, 72 h; procedure, shortened: as §1
HeLa = test: Antiproliferative activity against human HeLa cells assessed as growth inhibition after 72 hrs by MTT assay; format: functional, cell-based; procedure, shortened: as §1
[4] = Antiproliferative activity against human SF763 cells assessed as growth inhibition after 72 hrs by MTT assay; format: functional, cell-based; conditions: SF763, 72 h; procedure, shortened: as §2
H22 = test: In vivo antitumor activity […] cells xenografted in mouse assessed as tumor growth inhibitory ratio at 30 mg/kg, ip administered after 7 days of tumor transplantation measured at 25th day after tumor inoculation; format: functional; conditions: 168 h, route intraperitoneal
Procedure, shortened: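 Mice bearing H22 liver cancer, 10 per group. Test article at 30 mg/kg ip. Vehicle 0.5 mL/mouse iv. Cyclophosphamide 30 mg/kg iv as positive control. Tumor weight recorded to give tumor inhibitory ratio.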

Mus musculus [5] = test: Toxicity against mouse xenografted with mouse B16 cells assessed as body weight at 30 mg/kg, ip administered after 7 days of tumor transplantation (reference value: 18.2 to 18.3 gms); format: organism-based; design: dose 30 mg/kg, route intraperitoneal; conditions: in vivo, 168 h
B16 [6] = test: In vivo antitumor activity against mouse B16 cells xenografted in mouse assessed as tumor growth inhibitory ratio at 30 mg/kg, ip administered after 7 days of tumor transplantation measured at 25th day after tumor inoculation; format: functional; conditions: 168 h, route intraperitoneal
Mus musculus [7] = test: Toxicity against mouse xenografted […] cells assessed as body weight at 30 mg/kg, ip administered after 7 days of tumor transplantation (reference value: 18.1 to 18.6 gms); format: organism-based; design: dose 30 mg/kg, route intraperitoneal; conditions: in vivo, 168 h
Procedure, shortened: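 H22 liver cancer-bearing mice, 10 per group at start and end. Test article given ip at 30 mg/kg, with a vehicle group (0.5 mL/mouse, iv). Body weight was recorded at start and at end, alongside tumor weight.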

Row | Structure (SMILES) | IC50 [1] | IC50 [2] | IC50 (B16 [3]) | IC50 (HeLa) | IC50 [4] | inhibition in vivo at 30 mg/kg (H22) | Activity (Mus musculus [5]) | inhibition in vivo at 30 mg/kg (B16 [6]) | Activity (Mus musculus [7])
1 | COc1cccc2c1C(=O)c1c(O)c3c(c(O)c1C2=O)C[C@@](O)(C(=O)CO)C[C@@H]3O[C@H]1C[C@H](N)[C@H](O)[C@H](C)O1 [DOXORUBICIN] | 0.22 µM | – | – | – | – | – | – | – | –
2 | C=C(C)[C@@H]1CC[C@]2(C(=O)NCC(=O)OC)CC[C@]3(C)[C@H](CC[C@@H]4[C@@]5(C)Cc6nccnc6[C@@](C)(COC(C)=O)[C@@H]5CC[C@]43C)[C@@H]12 | 11.1 µM | 14.7 µM | 8.08 µM | 10.9 µM | 9.26 µM | – | – | – | –
3 | C=C(C)[C@@H]1CC[C@]2(C(=O)O)CC[C@]3(C)[C@H](CC[C@@H]4[C@@]5(C)CC[C@H](O)[C@@](C)(CO)[C@@H]5CC[C@]43C)[C@@H]12 | – | – | – | – | – | 27.8% | 26.7 g | 32.4% | 26.1 g
4 | C=CCOC(=O)[C@]12CC[C@@H](C(=C)C)[C@@H]1[C@H]1CC[C@@H]3[C@@]4(C)Cc5nccnc5[C@@](C)(CO)[C@@H]4CC[C@@]3(C)[C@]1(C)CC2 | 11.9 µM | 19.1 µM | 8.98 µM | 11 µM | 8.62 µM | – | – | – | –
5 | C=C(C)[C@@H]1CC[C@]2(C(=O)OCCO)CC[C@]3(C)[C@H](CC[C@@H]4[C@@]5(C)Cc6nccnc6[C@@](C)(CO)[C@@H]5CC[C@]43C)[C@@H]12 | 17.4 µM | 23.6 µM | 13.1 µM | 20.7 µM | 13.5 µM | – | – | – | –
6 | C=C(C)[C@@H]1CC[C@]2(C(=O)OCCO)CC[C@]3(C)[C@H](CC[C@@H]4[C@@]5(C)Cc6nccnc6[C@@](C)(COC(C)=O)[C@@H]5CC[C@]43C)[C@@H]12 | 15.7 µM | 22.2 µM | 12.1 µM | 17.5 µM | 13 µM | – | – | – | –
7 | C=C(C)[C@@H]1CC[C@]2(C(=O)OCC(=O)OCC)CC[C@]3(C)[C@H](CC[C@@H]4[C@@]5(C)Cc6nccnc6[C@@](C)(CO)[C@@H]5CC[C@]43C)[C@@H]12 | 17 µM | 23.6 µM | 11.3 µM | 17 µM | 13.1 µM | – | – | – | –
8 | C=C(C)[C@@H]1CC[C@]2(C(=O)Oc3ccc(C#N)cc3)CC[C@]3(C)[C@H](CC[C@@H]4[C@@]5(C)Cc6nccnc6[C@@](C)(COC(C)=O)[C@@H]5CC[C@]43C)[C@@H]12 | 8.09 µM | 10.2 µM | 6.02 µM | 7.91 µM | 5.77 µM | – | – | – | –
9 | O=P1(N(CCCl)CCCl)NCCCO1 (centres undefined) [CYCLOPHOSPHAMIDE ANHYDROUS] | – | – | – | – | – | 53.7% | – | – | 25.7 g
10 | C=C(C)[C@@H]1CC[C@]2(C(=O)OCC(=O)O)CC[C@]3(C)[C@H](CC[C@@H]4[C@@]5(C)Cc6nccnc6[C@@](C)(CO)[C@@H]5CC[C@]43C)[C@@H]12 | 13.1 µM | 19.5 µM | 9.41 µM | 10.1 µM | 8.86 µM | – | – | – | –
11 | C=C(C)[C@@H]1CC[C@]2(C(=O)OCC)CC[C@]3(C)[C@H](CC[C@@H]4[C@@]5(C)Cc6nccnc6[C@@](C)(CO)[C@@H]5CC[C@]43C)[C@@H]12 | 14.8 µM | 22.5 µM | 9.97 µM | 15.1 µM | 10 µM | – | – | – | –
12 | O=c1[nH]cc(F)c(=O)[nH]1 [FLUOROURACIL] | – | – | – | – | – | – | 26.2 g | 70.3% | –
13 | C=C(C)[C@@H]1CC[C@]2(C(=O)O[C@@H]3O[C@H](CO)[C@@H](O)[C@H](O)[C@H]3O)CC[C@]3(C)[C@H](CC[C@@H]4[C@@]5(C)Cc6nccnc6[C@@](C)(CO)[C@@H]5CC[C@]43C)[C@@H]12 | 17.7 µM | 21.1 µM | 12.8 µM | 15.9 µM | 11 µM | – | – | – | –
14 | C=C(C)[C@@H]1CC[C@]2(C(=O)O)CC[C@]3(C)[C@H](CC[C@@H]4[C@@]5(C)Cc6nccnc6[C@@](C)(CO)[C@@H]5CC[C@]43C)[C@@H]12 | 19.1 µM | 24.1 µM | 14.9 µM | 19.6 µM | 15.4 µM | – | – | – | –
15 | C=C(C)[C@@H]1CC[C@]2(C(=O)O)CC[C@]3(C)[C@H](CC[C@@H]4[C@@]5(C)Cc6nccnc6[C@@](C)(COC(C)=O)[C@@H]5CC[C@]43C)[C@@H]12 | 16.8 µM | 20.4 µM | 9.9 µM | 14.6 µM | 11.1 µM | – | – | – | –
16 | C=C(C)[C@@H]1CC[C@]2(C(=O)OCc3ccccc3)CC[C@]3(C)[C@H](CC[C@@H]4[C@@]5(C)Cc6nccnc6[C@@](C)(CO)[C@@H]5CC[C@]43C)[C@@H]12 | 10.1 µM | 18.9 µM | 8.56 µM | 12.8 µM | 9.54 µM | – | – | – | –
17 | C=C(C)[C@@H]1CC[C@]2(C(=O)OCc3ccc(-c4ccccc4C#N)cc3)CC[C@]3(C)[C@H](CC[C@@H]4[C@@]5(C)Cc6nccnc6[C@@](C)(CO)[C@@H]5CC[C@]43C)[C@@H]12 | 9.37 µM | 11.7 µM | 7.15 µM | 9.32 µM | 5.63 µM | – | – | – | –
